Data reported in PMC11962390 (Molecular Cancer Therapeutics, 2025).

What was measured:
FT194 cells = test: CellTiter-Glo cell viability assay; assay type: cell-based, human; conditions: nonmalignant fallopian tube secretory cell line FT194, 48 hours
In short: (§1)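 2D culture in the cells' own medium in 96-well plates. Cells were treated with a dose curve of test compound one day after plating. CellTiter-Glo luminescence was read after 48 h. Viability was expressed as fold change to DMSO (mean ± SEM, n = 3). EC50 came from a sigmoidal variable-slope fit.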

OV231-CP30 cells [1] = test: MTT cell viability assay; assay type: cell-based, human
[2] = system: P12_rPer patient-derived organoid; test: Organoid drug-response profiling; assay type: cell-based, human; conditions: 96 hours
In short: (§2)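 Patient-derived HGSC organoids were embedded in BME-2 droplets in 384-well ultralow-attachment plates and grown 7–10 days with medium changes every 2–3 days. Test compounds were added in five 10-fold dilutions, with DMSO and 10 μmol/L bortezomib as controls. After 96 h at 37°C, wells were stained 2 h with CellTox Green and Hoechst 33342 (5 μg/mL final) and imaged confocally. Survival was normalized to controls and fitted by four-parameter fit (bottom 0), mean ± SD, n = 2.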

[3] = system: P8_rAsc patient-derived organoid; test: Organoid drug-response profiling; assay type: cell-based, human; conditions: 96 hours
In short: as §2

[4] = system: panel of 377 human wild-type kinases; test: Kinase selectivity profiling, KinaseProfiler; assay type: biochemical; conditions: of 377 human wildtype kinases
In short: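 Radiometric 33P transfer from [γ-33P]ATP to peptide/protein substrates was used, in 8 mmol/L MOPS pH 7.0 with 0.2 mmol/L EDTA and kinase-specific metal supplements. Lipid and atypical kinases were run by HTRF in HEPES buffer. […] Output was % activity remaining, with full inhibition set by reference inhibitors.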

OV81-CP40 cells [5] = test: CellTiter-Glo cell viability assay; assay type: cell-based, human
OV81-CP40 spheres = test: 3D CellTiter-Glo cell viability assay of spheres; assay type: cell-based, human; conditions: OV81-CP40 grown in 3D (spheroids), 48 hours
In short: (§3)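 Cells (500) were seeded in MammoCult with proliferation supplement in ultralow-attachment 96-well plates to form spheres. Seven days after plating, the spheres were treated with the test compound. CellTiter-Glo 3D luminescence was read 48 h later. Dose–response curves were fitted by sigmoidal variable-slope fit.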

FT237 cells [6] = test: CellTiter-Glo cell viability assay; assay type: cell-based, human; conditions: nonmalignant fallopian tube secretory cell line FT237, 48 hours
In short: as §1

JHUEM7 cells = test: MTT cell viability assay; assay type: cell-based, human; conditions: TNIK-null JHUEM7, 48 hours, Fig. 3K
OV231-CP30 cells [7] = test: CellTiter-Glo cell viability assay; assay type: cell-based, human; conditions: OV231-CP30, 48 hours, Fig. 2B
In short: as §1

OV-UM52.1 cells = test: 3D CellTiter-Glo cell viability assay; assay type: cell-based, human; conditions: OV-UM52.1, 3D, 48 hours
In short: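 Primary HGSC cells were grown as 3D spheres in MammoCult with supplement on ultralow-attachment plates and treated with a dose curve of test compound. CellTiter-Glo 3D luminescence was read after 48 h. Values were expressed relative to DMSO (mean ± SEM, n = 3). The curve was fitted with bottom constrained to 0 and top to 1.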

[8] = system: canonical Wnt pathway activation (reporter TOP-GFP) in OV81-CP40 cells; test: TOP-GFP and FOP-GFP assay; assay type: cell-based, human; conditions: OV81-CP40, 6 hours, 20 mmol/L LiCl, […] NCB-0846 or 100 nmol/L NVP-2
In short: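 OV81-CP40 cells stably expressing lentiviral TOP-GFP or FOP-GFP reporters were plated and treated one day later for 6 h with LiCl and/or test compounds. Cells were harvested, PBS-washed and run by flow cytometry at 10,000 cells per sample, gating the top ~10% GFP-positive cells. Results were given as TOP/FOP, mean ± SEM, n = 3, by one-way ANOVA.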

[9] = system: P10_rPlfl patient-derived organoid; test: Organoid drug-response profiling; assay type: cell-based, human; conditions: organoid P10_rPIfl, 96 hours
In short: as §2

OV-UM50.2 cells = test: 3D CellTiter-Glo cell viability assay; assay type: cell-based, human; conditions: OV-UM50.2, 3D, 48 hours
OV-UM32.1 cells = test: 3D CellTiter-Glo cell viability assay; assay type: cell-based, human; conditions: OV-UM32.1, 3D, 48 hours
OV81-CP40 cells [10] = test: MTT cell viability assay; assay type: cell-based, human
OV231-CP30 spheres = test: 3D CellTiter-Glo cell viability assay of spheres; assay type: cell-based, human; conditions: OV231-CP30 grown in 3D (spheroids), 48 hours
In short: as §3

HEC1B cells = test: MTT cell viability assay; assay type: cell-based, human; conditions: dose response up to 10 μmol/L, 48 hours, unable to generate an EC50
primary HGSC organoids = test: Organoid drug-response profiling, whole panel; assay type: cell-based, human; conditions: 96 hours
In short: as §2

FT237 cells [11] = test: MTT cell viability assay; assay type: cell-based, human; conditions: FT237, 48 hours, nondeterminable up to highest dose, Supplementary Fig. S5D
[12] = OV81-CP40, MTT used to generate CI, Fig. 2D

OC1CCC(Oc2cccc3cnc(Nc4ccc5nc[nH]c5c4)nc23)CC1 (stereo not shown) [NCB-0846] was tested, and the “response of cell viability to dose curve” value (FT194 cells) was “minimally responsive”, the EC50 (OV231-CP30 cells [1]; OV231-CP30, MTT used to generate CI, Fig. 2D) was 0.44 µM and the IC50 [2] was 4.03 µM. The IC50 [3] was > 10 µM, the “number of kinase hits” value [4] was 175 and the EC50 (OV81-CP40 cells [5]; OV81-CP40, 48 hours, Fig. 2B) was 0.465 µM. It also gave an EC50 (OV81-CP40 cells [5]; OV81-CP40, LiCl+-treated cells (20 mmol/L LiCl), 48 hours, Fig. 3A) of 2.12 µM, an EC50 (OV81-CP40 cells [5]; OV81-CP40, LiCl−-treated cells, 48 hours, Fig. 3A) of 0.585 µM and an EC50 (OV81-CP40 cells [5]; OV81-CP40 transfected with siCDK9 9, 48 hours, Fig. 5C) of 0.161 µM. For the same compound, the EC50 (OV81-CP40 cells [5]; OV81-CP40 transfected with siCDK9 11, 48 hours, Fig. 5C) was 0.143 µM, the EC50 (OV81-CP40 cells [5]; OV81-CP40 transfected with siControl, 48 hours, Fig. 5C) was 0.399 µM and the EC50 (OV81-CP40 spheres) was 0.71 µM. For the same compound, the “response of cell viability to dose curve” value (FT237 cells [6]) was “minimally responsive”, the “reduction in cell viability at maximal doses” value (JHUEM7 cells) was ~50% and the EC50 (OV231-CP30 cells [7]) was 0.584 µM. For the same compound, the EC50 (OV-UM52.1 cells) was 2.61 µM, the “TOP-GFP induction after LiCl addition” value [8] was “significantly decrease” and the IC50 [9] was > 10 µM. For the same compound, the EC50 (OV-UM50.2 cells) was 1.6 µM, the EC50 (OV-UM32.1 cells) was 4.33 µM and the EC50 (OV81-CP40 cells [10]; [12]) was 0.464 µM. The EC50 (OV231-CP30 spheres) was 1.59 µM and the EC50 (HEC1B cells) was > 10 µM.
Compound N.N.[Cl][Pt][Cl] [cisplatin] has an EC50 (OV-UM52.1 cells) of 9.63 µM, an EC50 (OV-UM50.2 cells) of 22.2 µM and an EC50 (OV-UM32.1 cells) of 12.9 µM. For the same compound, the EC50 (OV81-CP40 cells [10]; [12]) was “non determinable (ND)”.
OC1CCC(Oc2cccc3cnc(Nc4ccc5nc[nH]c5c4)nc23)CC1 (stereo not shown) [NCB-0970] was tested, and the EC50 (OV231-CP30 cells [1]; read-out: 48-hour EC50, OV231-CP30, 48 hours, Supplementary Fig. S2E) was 3.64 µM and the EC50 (OV81-CP40 cells [10]; read-out: 48-hour EC50, OV81-CP40, 48 hours, Supplementary Fig. S2E) was 9.92 µM.
With N.N.O=C([O-])C1(C(=O)[O-])CCC1.[Pt+2] [Carboplatin, carboplatin] the survival (primary HGSC organoids; all 13 organoids tested, at 10 μmol/L) was ≥ 50%, the IC50 (primary HGSC organoids; five of the 13 organoids) was < 100 µM and the reduction in survival (primary HGSC organoids; only one organoid, at 100 μmol/L) was “greater than 70%”.
For COC[C@@H](C)NC1CCC(Nc2cc(-c3cccc(NCC4(C#N)CCOCC4)n3)c(Cl)cn2)CC1 (stereo partly shown) [NVP-2], the EC50 (OV81-CP40 spheres) was 0.0521 µM, the EC50 (FT237 cells [11]) was > 0.08 µM and the “TOP-GFP induction after LiCl addition” value [8] was “significantly decrease”. The EC50 (OV81-CP40 cells [10]; OV81-CP40, 48 hours, Supplementary Fig. S5D) was 0.0127 µM and the EC50 (OV231-CP30 spheres) was 0.0603 µM.
